Compounds with a hit are over-represented: about 3.4% of the library has one in this group of screens.
Efa HMGR inh: inhibitors of class II HMG-CoA reductase from Enterococcus faecalis; purified E. faecalis HMGR, NADPH absorbance 340 nm kinetic; inhibition, % at 10 µM; actives 0.41% (n = 190,000);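 active = inhibition above a set limit, the median over all tested compounds plus 3 SD, cut at about 9.5% in these data; inconclusive = no clear call, values can overlap the other calls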;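 note: enzyme runs in reverse so mevalonate oxidation gives rising NADPH absorbance; 0% = complete reaction with DMSO and 100% = background rate lacking mevalonate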
Runt-CBFb FRET: blocks binding of human RUNX1 Runt domain to CBFb; Cerulean-Runt/Venus-CBFb FRET ratio 530/480, 1 h; inhibition, % at 20 µM; actives 0.46% (n = 220,000); AID 1496;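 active = inhibition over about 50% at 20 µM in the single-dose screen, limit read from the data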;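 note: 0% = DMSO wells and 100% = excess unlabeled CBFb competitor control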
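Buffer or medium: Tris pH 7.5 buffer with BSA. Assay system: Cerulean-labeled Runt domain protein. Amount: each fluorescent fusion protein 100 nM. Read-out basis: loss of energy transfer signal. Incubation: 1 h compound exposure, room temperature. Probe or stimulus: Venus-CBFb binding partner, 100 nM. Detection: FRET, excitation 422 nm, emission at 530 and 480 nm.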
Runt-SMMHC FRET: Runt domain-CBFb-SMMHC interaction inhibition. Q01196+Q13951. inhibition, % at 20 µM. actives 0.74% (n = 220,000). Cerulean-Runt/Venus-CBFb-SMMHC FRET ratio 530/480, 1 h;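 active = mean inhibition across duplicate retests at 20 µM reaching about 50%, limit read from the data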;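 note: 0% = DMSO wells and 100% = wells with excess untagged CBFb-SMMHC; inhibitors lower the FRET ratio by blocking Runt binding to CBFb-SMMHC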
PHOSPHO1 block: blocks human PHOSPHO1 phosphatase activity; inhibition, % at 13.3 µM; actives 1.1% (n = 290,000); AID 1565; recombinant PHOSPHO1, absorbance phosphatase assay; in the data active = inhibition above about 60%
RanGTP-Imp inh: disruptors of Ran-importin-beta complex formation – biochemical, FRET, CFP-Ran, YFP-importin-beta, homogeneous, primary screen. cell-free CFP-Ran/YFP-importin-beta FRET ratio. inhibition, % (test concentration not listed). actives 1.1% (n = 300,000). AID 2216;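 active = more than half of the replicate wells show a fall in the fluorescence ratio signal beyond about 16%, limit read from the data, passing the limit was not always enough; inconclusive = exactly half of the replicate wells pass the set limit; inactive = fewer than half of replicates pass the limit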;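 note: 0% = DMSO wells and 100% = Ran loaded with GDP instead of GTP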
Wee1 degr inh: blocks degradation of human Wee1 kinase; P30291; HeLa Luc-Wee1K328M stability, luciferase luminescence; 100% = proteasome inhibitor MG132 effect; reporter increase, % at 5 µM; actives 1.2% (n = 220,000);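 active = activation above the mean of all tested compounds plus 3 SD, set per screening run, cut at about 8.8% in these data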;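 note: cells exposed to compound for 20 h before luminescence read; 0% = DMSO alone and 100% = MG132 at 30 µM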
Target sequence (P30291 whole entry K328M): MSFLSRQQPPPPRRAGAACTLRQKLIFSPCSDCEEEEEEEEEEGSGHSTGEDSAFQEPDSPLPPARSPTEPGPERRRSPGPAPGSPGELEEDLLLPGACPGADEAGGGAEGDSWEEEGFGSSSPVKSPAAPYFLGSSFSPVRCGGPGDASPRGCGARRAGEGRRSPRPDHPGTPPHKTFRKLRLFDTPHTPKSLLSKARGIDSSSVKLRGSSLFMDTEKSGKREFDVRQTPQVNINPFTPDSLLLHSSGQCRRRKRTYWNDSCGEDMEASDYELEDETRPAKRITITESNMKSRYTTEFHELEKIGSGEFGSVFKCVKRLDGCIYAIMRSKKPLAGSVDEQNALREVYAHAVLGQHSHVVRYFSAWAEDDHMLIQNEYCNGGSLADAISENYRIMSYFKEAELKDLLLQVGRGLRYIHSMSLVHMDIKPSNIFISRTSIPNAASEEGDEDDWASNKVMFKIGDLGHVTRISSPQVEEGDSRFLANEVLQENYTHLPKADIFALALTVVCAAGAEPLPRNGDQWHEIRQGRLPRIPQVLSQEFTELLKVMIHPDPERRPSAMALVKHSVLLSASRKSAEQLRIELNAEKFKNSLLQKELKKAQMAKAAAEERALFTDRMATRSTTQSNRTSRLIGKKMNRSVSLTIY
An asterisk follows results filed as active; ? = inconclusive; . = no result shown.

SMILES	Efa HMGR inh	Runt-CBFb FRET	Runt-SMMHC FRET	PHOSPHO1 block	RanGTP-Imp inh	Wee1 degr inh
COC(=O)c1ccc(N2CCN(C(C)=O)CC2)c(NC(=O)c2cccnc2)c1	-3	-1	4	52	3	0
Cc1cccc(S(=O)(=O)Nc2nc3ccccc3nc2Nc2ccc3c(c2)OCO3)c1	-6	5	25	-24	4	6
Oc1sc(C=Nc2ccc(F)cc2)c2ccccc12	-2	-13	-149	65*	-5	-1
CCN1CCc2c(sc(NC(=S)NC(=O)c3ccco3)c2C(N)=O)C1	.	12	58*	-70	163*	-3
N=c1c(C(=O)NC2CCCC2)cc2c(=O)n3ccccc3nc2n1CC1CCCO1 (stereo unspecified)	.	.	.	37	174*	.
CC(C)C1N=C(c2ccc3c(c2)OCO3)CC(c2ccccc2O)N1 (stereo unspecified)	0	2	-5	-6	6	9.4*
CCOc1ccc2nc3cc(NCc4ccc(OC)cc4)ccc3c(N)c2c1	.	.	.	33	27*	.
CN=C(c1ccco1)n1c(=S)nc(-c2ccco2)n(C)c1=S	5	22	19	89*	-1	0
O=C(CCCc1ccccc1)N1CCc2ccccc21	-9	-1	2	1	0	9.8*
CN(Cc1ccccc1)S(=O)(=O)c1ccc2c(c1)NC(=O)CC(=O)N2	5	1	-4	2	5	-2
COc1ccc(C2CC(=O)NC3=C2C(=O)CCC3)cc1Cl (stereo unspecified)	0	0	1	40	?	1
O=[N+]([O-])c1ccc(-c2csc3[n+]2CCS3)cc1	4	14	8	80*	-2	0
NS(=O)(=O)c1cccc(NC(=O)COC(=O)C2CCCCC2)c1	11*	1	0	2	.	1
NS(=O)(=O)c1ccc(NC(=O)COC(=O)C2CC(=O)N(Cc3ccccc3)C2)cc1 (stereo unspecified)	11*	0	-2	20	3	-1
N#Cc1ccccc1NC(=O)CSC1=Nc2ccccc2C2CC=NN12 (stereo unspecified)	-3	4	5	-19	-1	9.4*
O=C(O)c1ccc(COc2ccc(/C=N/NC(=O)c3cccs3)cc2)cc1	0	-1	3	77*	7	7
Clc1ccc(NNc2ccnc3cc(Cl)ccc23)cc1	15*	-2	-6	53	-1	1
COc1cccc(-n2nc(C(=O)NCC3CCCO3)c3ccccc3c2=O)c1 (stereo unspecified)	.	.	.	8	3	.
Clc1ccc(-c2cn3c(n2)CCC3)cc1	-10	-2	1	-14	2	9.4*
O=C(O)c1ccc(S(=O)(=O)N2CCC3(CC2)CC(=O)c2ccccc2O3)cc1	.	.	.	.	0	.
COc1ccccc1C(=O)Nc1ccc(C2=NNC(=O)CC2C)cc1 (stereo unspecified)	0	-1	2	4	?	5
Cc1csc(N/N=C/c2ccc(O)c([N+](=O)[O-])c2)n1	-1	18	2	93*	-3	3
CCCCOc1ccc(C(=O)Nc2cccc(-n3cnnn3)c2)cc1OC	.	.	.	29	3	.
CCC(Sc1nc(C)cc(C)n1)C(=O)NC1=NN=C(c2ccc(C)cc2)CS1 (stereo unspecified)	1	10	26	104*	3	-2
CCOC(=O)c1sc(NC(=O)c2cc(-c3ccccc3C)nc3ccccc23)c(C#N)c1C	-3	-10	-14	65*	-4	-1
SMILES	Efa HMGR inh	Runt-CBFb FRET	Runt-SMMHC FRET	PHOSPHO1 block	RanGTP-Imp inh	Wee1 degr inh
N#C/C(=C/c1ccc([N+](=O)[O-])cc1)C(N)=O	6	1	0	24	-4	11*
Cn1c(C(=O)NCC2CCCO2)cc2c(=O)n3ccccc3nc21 (stereo unspecified)	-6	23	61*	26	2	1
CCOc1ccc(S(=O)(=O)N(CC(=O)N2CCC(C(N)=O)CC2)c2ccc(F)cc2)cc1	.	.	.	18	27*	.
Cc1cccn2c(=O)c3cc(C(=O)NCc4ccco4)c(=N)n(CCc4ccccc4)c3nc12	.	12	79*	16	.	-1
O=C(CSc1nnc(Cc2cccs2)n1CCc1ccccc1)N1CCCc2ccccc21	-1	0	-9	66*	5	-2
CCCCOc1ccc(-c2nc(SCC(N)=O)n[nH]2)cc1	0	-1	-5	15	-2	0
CCCc1ccc(OCC(=O)Nc2cc(S(=O)(=O)CC)ccc2O)cc1	10*	-2	2	20	?	-1
CC(=O)c1cc(NC(=O)c2ccccc2)c(=O)oc1C	-3	7	142	16	-18	0
O=C(CSc1ncnc2ccccc12)N1CCCC1	-6	2	1	-21	2	-2
COc1ccc(C)cc1NC(=O)NCc1ccco1	-4	-2	0	61*	-2	0
Cc1csc(NC(=O)Nc2ccc(Cl)cc2)n1	1	0	-8	4	2	8.9*
CCOc1ccc(C(=O)NC(C(=O)NCCc2ccc(OC(F)F)cc2)C(C)C)cc1 (stereo unspecified)	.	.	.	32	0	.
O=C(OCc1nnc(-c2ccccc2)o1)C12CC3CC(CC(Br)(C3)C1)C2	-5	-3	-2	37	0	9.6*
CC(=O)c1c(N2CCN(Cc3ccccc3)CC2)nc(=S)n(Cc2ccccc2)c1C	-5	75*	82*	-8	68*	-3
COc1ccc(C(C(=O)NC2CCCCC2)N(Cc2ccco2)C(=O)c2ccccn2)c(OC)c1 (stereo unspecified)	.	.	.	35	-3	.
Cc1ccccc1CNC(=O)C(=O)NCCC1CCCCN1S(=O)(=O)c1cccs1 (stereo unspecified)	.	.	.	.	0	.
Cn1c(=O)c2ncn(CC(=O)N=Nc3c(O)[nH]c4ccccc34)c2n(C)c1=O	4	-2	-6	53	1	1
O=C(/C=C/NNC(=O)c1ccccc1O)c1ccccc1	.	.	.	50	-1	.
Cc1cccc(NC(=O)c2ccc(Cn3cc(C(F)(F)F)ccc3=O)cc2)c1	-1	-4	1	65*	48*	4
CCCCOc1ccc(CSc2nnc(C)n2N)cc1[N+](=O)[O-]	-2	0	-6	28	-2	-1
COc1cccc(NC(C)(C)c2nnnn2-c2c(C)cccc2C)c1	.	-2	1	32	1	-1
CCOC(=O)C1(C)/C(=N/Nc2ccc(Cl)cc2)C(=O)C(=O)N1c1ccccc1 (stereo unspecified)	-4	21	18	103*	-2	-1
CC(=O)Nc1ccc(NC(=O)/C=C/c2ccc3c(c2)OCO3)cc1	-2	0	-4	32	0	0

Assay outcomes: PubChem, several laboratories
